# Active and inactive are the calls of the source. The rule behind the calls is not given here.
# Target: Muscarinic acetylcholine receptor M2 (Homo sapiens) (UniProt P08172)
# Assay: ACh response enhancement at M2 – CHO cells, human M2, selectivity assay for M5 PAM project (AID 651924)
# Outline: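 Test system: CHO-K1 cells expressing human M2 muscarinic receptor with Gqi5; Timing: compound pre-incubation 1.5 min, acetylcholine stimulation 50 s, 25 °C; Probe or stimulus: acetylcholine EC20; Medium: HBSS with HEPES and probenecid, pH 7.4; Read-out basis: % of maximal acetylcholine response; Signal: calcium fluorescence with Fluo-4 AM, dye loaded 45–60 min at 37 °C.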
# Sequence of Muscarinic acetylcholine receptor M2 (Homo sapiens) (P08172 whole entry, looked up): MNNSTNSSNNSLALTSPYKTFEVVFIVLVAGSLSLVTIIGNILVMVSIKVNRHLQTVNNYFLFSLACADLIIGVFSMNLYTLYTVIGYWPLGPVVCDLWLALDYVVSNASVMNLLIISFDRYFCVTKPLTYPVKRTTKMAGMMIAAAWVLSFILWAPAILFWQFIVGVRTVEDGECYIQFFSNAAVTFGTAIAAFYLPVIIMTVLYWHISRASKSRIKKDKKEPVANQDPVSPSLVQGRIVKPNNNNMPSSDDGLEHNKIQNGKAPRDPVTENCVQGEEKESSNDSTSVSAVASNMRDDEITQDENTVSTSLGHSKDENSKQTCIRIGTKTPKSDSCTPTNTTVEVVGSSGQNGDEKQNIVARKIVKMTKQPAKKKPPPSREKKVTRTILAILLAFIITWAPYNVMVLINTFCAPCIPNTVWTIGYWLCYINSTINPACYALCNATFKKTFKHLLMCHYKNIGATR
smiles,measurement,value
O=C1C(=O)N(CCOc2ccccc2)c2ccc(OC(F)(F)F)cc21,outcome,inactive
